Data: PMC3140432 (Biochimica et biophysica acta, 2011)
Read-outs that look alike come from different tables or passages of the source.

What was measured:
Gβ1γ2 [1] = molecular target: T1, Gβ1γ2 (Homo sapiens, UniProt P62873); test: Surface plasmon resonance direct binding to immobilized biotinylated Gβ1γ2
Gβ1His6γ2C68S = Gβ1His6γ2C68S (Homo sapiens, UniProt P62873); test: Non-covalent nano ESI QToF mass spectrometry of Gβγ-gallein complexes; type: binding; conditions: collision energies that maintain some non-covalent Gβ-Gγ interactions
Summary of the method: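 Test compound (100 µM) mixed with 5 µM Gβ1His6γ2C68S in 20 mM ammonium acetate, pH 7.0, for 30 min at room temperature. Intact non-covalent complexes were analysed by nano-ESI QToF MS under mild ionisation at low and high collision cell voltage. The C68S mutation blocks Gγ2 lipidation, so no detergent was used.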

Gβγ = Gβγ (Homo sapiens, UniProt P62873); test: SPR direct binding to Gβγ with surface regeneration protocol; conditions: for Kd: Kd (μM), surface regeneration protocol, average of N experiments; for koff: read-out: koff (×10^−4s^−1)
Summary of the method: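 Gβ1γ2, biotinylated at the Gβ N-terminus, was captured on neutravidin amine-coupled to the sensor (2000–10000 µRIU), then blocked with 1 mM biotin. The run used 50 mM HEPES pH 7.6, 1 mM EDTA, 100 mM NaCl, 0.1% C12E10, 1 mM DTT and 1.2% DMSO at 25°C. Dilutions were injected 7 min at 50 µL/min with 10 min dissociation. Regeneration was 3×30 s MgCl2/urea/guanidine-HCl. Data were reference/blank/DMSO-corrected, fitted by a regeneration kinetic model and averaged.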

Gβ1γ2 [2] = molecular target: T1, Gβ1γ2; test: [3H]-gallein binding to Gβγ, spin desalting column separation; conditions: 100 μM gallein or greater; 1 μM Gβγ
[3] = Kd (μM), kinetic titration, average of N experiments

## SIGK(L9A): Control peptide, non-binding in the ELISA experiments (SIGKAFKIAGYPDYD) [reference compound]
Gβ1γ2 [1]; control peptide, data not shown
  SPR response associated with binding to Gβγ: did not elicit a response

## O=C(O)C1CCCCC1c1c2ccc(=O)c(O)c-2oc2c(O)c(O)ccc12 (stereo not shown) [M119, 2-(3,4,5-trihydroxy-6-oxoxanthen-9-yl)cyclohexane-1-carboxylic acid]
Gβ1γ2 [1]; Kd (M), Equilibrium titration
  Kd: 4.6e-07 M
Gβ1γ2 [1]; Kd (M), Kinetic titration
  Kd: 1.2e-07 M
Gβ1γ2 [1]; average Kd
  Kd: 2.76e-07 ± 7e-08 M
Gβ1γ2 [1]; equilibrium analysis, Rmax(obs) fit to 1:1 Langmuir isotherm, single data set
  Ka (association constant): 2.16e+06 M⁻¹
Gβ1γ2 [1]; read-out: koff (s^−1), Kinetic titration
  koff: 0.00012 s⁻¹
Gβ1γ2 [1]; read-out: koff (×10^−4s^−1)
  koff: 0.0002 ± 8e-05 s⁻¹
Gβ1γ2 [1]; read-out: kon (M^−1s^−1)
  kon: 830 ± 200 M⁻¹ s⁻¹
Gβ1γ2 [1]; read-out: kon (M^−1s^−1), Kinetic titration
  kon: 1027 ± 8 M⁻¹ s⁻¹

## O=C1OC2(c3ccccc31)c1ccc(O)c(O)c1Oc1c2ccc(O)c1O [Gallein, 3′, 4′, 5′, 6′-tetrahydroxyspiro[2-benzofuran-3, 9′-xanthene]-1-one]
Gβ1His6γ2C68S
  reversal of binding at higher collision energy: fully reversed
Gβ1γ2 [1]; [3]
  Kd: 4.07e-07 ± 2.4e-07 M
Gβ1γ2 [1]; kinetic titration
  concentration above which non-specific/multiple binding sites were observed: above 30 μM
  koff slower than that of M201: 10 fold
Gβ1γ2 [1]; read-out: koff (×10^−4s^−1)
  koff: 0.00035 ± 4.5e-05 s⁻¹
Gβ1γ2 [1]; read-out: kon (M^−1s^−1)
  kon: 870 ± 112 M⁻¹ s⁻¹
Gβγ
  kon: 981 M⁻¹ s⁻¹
  Kd: 0.35 ± 0.03 µM
  koff: 0.00032 ± 2.7e-05 s⁻¹
Gβγ; read-out: kon (M^−1s^−1)
  kon: 926 ± 55 M⁻¹ s⁻¹
Gβ1γ2 [2]
  maximum binding stoichiometry: 1.6 moles of gallein to 1 mole of Gβγ

## Nc1cccc(Nc2cc(S(=O)(=O)O)c(N)c3c2C(=O)c2ccccc2C3=O)c1 [compound 372, 1-amino-4-(3-aminoanilino)-9,10-dioxoanthracene-2-sulfonic acid]
Gβ1γ2 [1]; [3]
  Kd: 2e-06 ± 3e-07 M
Gβ1γ2 [1]; kinetic titration
  concentration above which non-specific/multiple binding sites were observed: > 20 µM
  koff slower than that of M201: 10 fold
Gβ1γ2 [1]; read-out: koff (×10^−4s^−1)
  koff: 0.00086 ± 0.00024 s⁻¹
Gβ1γ2 [1]; read-out: kon (M^−1s^−1)
  kon: 390 ± 93 M⁻¹ s⁻¹
Gβγ
  Kd: 2.7 ± 0.45 µM
  koff: 0.00082 ± 0.00051 s⁻¹
Gβγ; read-out: kon (M^−1s^−1)
  kon: 267 ± 137 M⁻¹ s⁻¹
